In ChEMBL document CHEMBL1127378, “Influence of lipophilicity on the biological activity of cyclic pseudopeptide NK-2 receptor antagonists” (J Med Chem, 1994):
Where a SMILES comes first, the peptide text is derived from it. [ ]: non-standard residue; d: D form. Cha = N[C@@H](CC1CCCCC1)C(=O)O; βAla = NCCC(=O)O

Experiments:
Substance-K receptor [1] = target: T1, Substance-K receptor (Mesocricetus auratus, UniProt P51144); assay: Tested for antagonist activity at NK-2 tachykinin receptors in hamster trachea; assay type: functional; conditions: for Kb: read-out: pA2 (converted)
T1 sequence (P51144 whole entry): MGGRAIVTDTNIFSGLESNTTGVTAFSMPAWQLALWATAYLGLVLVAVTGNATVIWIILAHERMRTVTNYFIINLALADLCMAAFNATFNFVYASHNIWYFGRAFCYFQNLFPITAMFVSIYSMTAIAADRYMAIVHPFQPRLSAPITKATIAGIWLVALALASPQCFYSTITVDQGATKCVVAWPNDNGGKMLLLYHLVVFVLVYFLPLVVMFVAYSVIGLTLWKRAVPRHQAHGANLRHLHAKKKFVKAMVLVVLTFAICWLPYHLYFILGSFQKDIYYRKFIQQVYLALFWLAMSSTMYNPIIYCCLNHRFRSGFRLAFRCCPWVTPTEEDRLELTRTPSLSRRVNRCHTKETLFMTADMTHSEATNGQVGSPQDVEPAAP
In short: (§1)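 Isolated tissues from male New Zealand rabbits (2.5-3 kg) or male Syrian golden hamsters (90-130 g). Endothelium-denuded pulmonary artery strips (rabbit) or tracheal rings (hamster) were used for isometric tension in oxygenated (96% O2/4% CO2) Krebs. Thiorphan, captopril and bestatin were added 15 min before agonist. Cumulative NKA curves were repeated after 15 min antagonist incubation, with one concentration per experiment and at least three concentrations. pA2 came from constrained Schild plots (≥9 experiments).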

Substance-K receptor [2] = target: T2, Substance-K receptor (Oryctolagus cuniculus, UniProt P79218); assay: Antagonist activity at NK-2 tachykinin receptors in rabbit pulmonary artery; assay type: functional; conditions: for Kb: read-out: pA2 (converted); in short: as §1
T2 sequence (P79218 whole entry): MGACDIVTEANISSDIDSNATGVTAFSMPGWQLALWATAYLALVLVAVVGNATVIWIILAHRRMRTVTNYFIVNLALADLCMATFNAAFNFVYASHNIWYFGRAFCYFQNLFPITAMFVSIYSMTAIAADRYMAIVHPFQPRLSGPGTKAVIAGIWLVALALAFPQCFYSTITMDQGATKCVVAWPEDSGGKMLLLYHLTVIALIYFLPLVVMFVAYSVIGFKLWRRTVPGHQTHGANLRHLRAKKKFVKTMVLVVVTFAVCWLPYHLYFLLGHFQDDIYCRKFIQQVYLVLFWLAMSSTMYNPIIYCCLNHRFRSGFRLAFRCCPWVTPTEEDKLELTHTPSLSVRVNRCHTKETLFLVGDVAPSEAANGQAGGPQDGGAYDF

Substance-K receptor [3] = target: T2, Substance-K receptor; assay: Tested for antagonist activity at NK-2 tachykinin receptors in rabbit pulmonary artery; conditions: read-out: pA2 (converted)
[4] = Tested for capacity factors by reversed phase HPLC (C18, solvent system 1)
[5] = target: T3, Substance-K receptor (Oryctolagus cuniculus) (UniProt P79218); conditions: filed as agonist
T3 sequence (whole entry): T2 sequence (P79218 whole entry)

[6] = target: T3, Substance-K receptor (Oryctolagus cuniculus)

Structure (SMILES)	Kb (Substance-K receptor [1]) [µM]	Kb (Substance-K receptor [2]) [µM]	k' [4]	further results
CSCC[C@@H]1NC[C@@H](CC(C)C)NC(=O)CCNC(=O)[C@H](Cc2ccccc2)NC(=O)[C@H](Cc2c[nH]c3ccccc23)NC(=O)[C@H](CCC(N)=O)NC1=O	0.0129	0.224		
CC(C)C[C@@H]1CN[C@@H](CC(C)C)C(=O)N[C@@H](CCC(N)=O)C(=O)N[C@@H](Cc2c[nH]c3ccccc23)C(=O)N[C@@H](Cc2ccccc2)C(=O)NCCC(=O)N1	0.0158	0.112		
CC(C)C[C@@H]1CN[C@@H](CC2CCCCC2)C(=O)N[C@@H](CCC(N)=O)C(=O)N[C@@H](Cc2c[nH]c3ccccc23)C(=O)N[C@@H](Cc2ccccc2)C(=O)NCCC(=O)N1	0.000871			Kb (Substance-K receptor [3]): 0.0389 µM
CC(C)C[C@@H]1CN(C)[C@@H](CC2CCCCC2)C(=O)N[C@@H](CCC(N)=O)C(=O)N[C@@H](Cc2c[nH]c3ccccc23)C(=O)N[C@@H](Cc2ccccc2)C(=O)NCCC(=O)N1	0.0038	0.117		
CC(C)C[C@@H]1CN[C@@H](CC(C)C)C(=O)N[C@H](CCC(N)=O)C(=O)N[C@@H](Cc2c[nH]c3ccccc23)C(=O)N[C@H](Cc2ccccc2)C(=O)NCCC(=O)N1			9.9	
CC(C)C[C@@H]1CN(C)[C@@H](CC2CCCCC2)C(=O)N[C@H](CCC(N)=O)C(=O)N[C@@H](Cc2c[nH]c3ccccc23)C(=O)N[C@H](Cc2ccccc2)C(=O)NCCC(=O)N1			13.1	
CC(C)C[C@@H]1CN[C@@H](CC2CCCCC2)C(=O)N[C@H](CCC(N)=O)C(=O)N[C@@H](Cc2c[nH]c3ccccc23)C(=O)N[C@H](Cc2ccccc2)C(=O)NCCC(=O)N1			11.6	
CSCC[C@@H]1NC[C@@H](CC(C)C)NC(=O)CCNC(=O)[C@@H](Cc2ccccc2)NC(=O)[C@H](Cc2c[nH]c3ccccc23)NC(=O)[C@@H](CCC(N)=O)NC1=O			9.6	
CC(C)C[C@@H]1CN[C@@H](Cc2ccc3ccccc3c2)C(=O)N[C@@H](CCC(N)=O)C(=O)N[C@@H](Cc2c[nH]c3ccccc23)C(=O)N[C@@H](Cc2ccccc2)C(=O)NCCC(=O)N1				pA2 (Substance-K receptor [1]): 8.79; pA2 (Substance-K receptor [2]): 7.37
CC(C)C[C@@H]1NC(=O)CCNC(=O)[C@H](Cc2ccccc2)NC(=O)[C@H](Cc2c[nH]c3ccccc23)NC(=O)[C@H](CCC(N)=O)NC(=O)[C@H](CC2CCCCC2)NC1=O (cyclo([Cha]QWF[βAla]L))	0.0316	1.45		
CC(C)C[C@@H]1CN[C@@H](CCCCN)C(=O)N[C@H](CCC(N)=O)C(=O)N[C@@H](Cc2c[nH]c3ccccc23)C(=O)N[C@H](Cc2ccccc2)C(=O)NCCC(=O)N1			6.8	pA2 [5]: Agonist; pD2 [6]: 5.96
CC(C)C[C@@H]1CN[C@@H](CCCCN)C(=O)N[C@@H](CCC(N)=O)C(=O)N[C@@H](Cc2c[nH]c3ccccc23)C(=O)N[C@@H](Cc2ccccc2)C(=O)NCCC(=O)N1	0.309			

Now from value to compound, other results behind:

Kb (Substance-K receptor [1]) [µM]	Kb (Substance-K receptor [2]) [µM]	k' [4]	Structure (SMILES)	further results
0.00676	0.129		CC(C)C[C@@H]1CN[C@@H](CCCCNC(=O)OCc2ccccc2)C(=O)N[C@@H](CCC(N)=O)C(=O)N[C@@H](Cc2c[nH]c3ccccc23)C(=O)N[C@@H](Cc2ccccc2)C(=O)NCCC(=O)N1	
		7.9	CC(C)C[C@@H]1CN[C@@H](CC(=O)O)C(=O)N[C@H](CCC(N)=O)C(=O)N[C@@H](Cc2c[nH]c3ccccc23)C(=O)N[C@H](Cc2ccccc2)C(=O)NCCC(=O)N1	
		12	CC(C)C[C@@H]1CN[C@@H](Cc2ccc3ccccc3c2)C(=O)N[C@H](CCC(N)=O)C(=O)N[C@@H](Cc2c[nH]c3ccccc23)C(=O)N[C@H](Cc2ccccc2)C(=O)NCCC(=O)N1	
0.0186	0.0794		CC(C)C[C@@H]1CN[C@@H](Cc2ccccc2)C(=O)N[C@@H](CCC(N)=O)C(=O)N[C@@H](Cc2c[nH]c3ccccc23)C(=O)N[C@@H](Cc2ccccc2)C(=O)NCCC(=O)N1	
0.11	0.692		CC(C)C[C@@H]1CN[C@@H](CC(N)=O)C(=O)N[C@@H](CCC(N)=O)C(=O)N[C@@H](Cc2c[nH]c3ccccc23)C(=O)N[C@@H](Cc2ccccc2)C(=O)NCCC(=O)N1	
		11.1	CC(C)C[C@@H]1CN[C@@H](CCC(=O)NCc2ccccc2)C(=O)N[C@H](CCC(N)=O)C(=O)N[C@@H](Cc2c[nH]c3ccccc23)C(=O)N[C@H](Cc2ccccc2)C(=O)NCCC(=O)N1	
		10.5	CC(C)C[C@@H]1CN[C@@H](Cc2ccccc2)C(=O)N[C@H](CCC(N)=O)C(=O)N[C@@H](Cc2c[nH]c3ccccc23)C(=O)N[C@H](Cc2ccccc2)C(=O)NCCC(=O)N1	
		11.9	CC(C)C[C@@H]1CN[C@@H](CCCCNC(=O)OCc2ccccc2)C(=O)N[C@H](CCC(N)=O)C(=O)N[C@@H](Cc2c[nH]c3ccccc23)C(=O)N[C@H](Cc2ccccc2)C(=O)NCCC(=O)N1	
0.00055	0.0155		CC(C)C[C@@H]1CN[C@@H](CCC(=O)NCc2ccccc2)C(=O)N[C@@H](CCC(N)=O)C(=O)N[C@@H](Cc2c[nH]c3ccccc23)C(=O)N[C@@H](Cc2ccccc2)C(=O)NCCC(=O)N1	
0.0676	1.07		CC(C)C[C@@H]1CN[C@@H](CC(=O)O)C(=O)N[C@@H](CCC(N)=O)C(=O)N[C@@H](Cc2c[nH]c3ccccc23)C(=O)N[C@@H](Cc2ccccc2)C(=O)NCCC(=O)N1	
		7.7	CC(C)C[C@@H]1CN[C@@H](CC(N)=O)C(=O)N[C@H](CCC(N)=O)C(=O)N[C@@H](Cc2c[nH]c3ccccc23)C(=O)N[C@H](Cc2ccccc2)C(=O)NCCC(=O)N1	
